TMEM16A act = mouse TMEM16A channel activation, primary screen; HEK293 TMEM16A/YFP-H148Q/I152L, iodide quench fluorescence; stronger effect = lower value; Q8BHY3; B-score at 10 µM; actives 0.3% (n = 340,000);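 active = fluorescence-ratio B-score plate-corrected deviation score at least 3 library SD below zero, with starting fluorescence score within 5 deviations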;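 note: channel opened by trigger with iodide after compound preincubation; score built on the fluorescence ratio of max minus min over baseline; more negative score means more quench and so TMEM16A activation or potentiation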
Target sequence (Q8BHY3 whole entry, looked up): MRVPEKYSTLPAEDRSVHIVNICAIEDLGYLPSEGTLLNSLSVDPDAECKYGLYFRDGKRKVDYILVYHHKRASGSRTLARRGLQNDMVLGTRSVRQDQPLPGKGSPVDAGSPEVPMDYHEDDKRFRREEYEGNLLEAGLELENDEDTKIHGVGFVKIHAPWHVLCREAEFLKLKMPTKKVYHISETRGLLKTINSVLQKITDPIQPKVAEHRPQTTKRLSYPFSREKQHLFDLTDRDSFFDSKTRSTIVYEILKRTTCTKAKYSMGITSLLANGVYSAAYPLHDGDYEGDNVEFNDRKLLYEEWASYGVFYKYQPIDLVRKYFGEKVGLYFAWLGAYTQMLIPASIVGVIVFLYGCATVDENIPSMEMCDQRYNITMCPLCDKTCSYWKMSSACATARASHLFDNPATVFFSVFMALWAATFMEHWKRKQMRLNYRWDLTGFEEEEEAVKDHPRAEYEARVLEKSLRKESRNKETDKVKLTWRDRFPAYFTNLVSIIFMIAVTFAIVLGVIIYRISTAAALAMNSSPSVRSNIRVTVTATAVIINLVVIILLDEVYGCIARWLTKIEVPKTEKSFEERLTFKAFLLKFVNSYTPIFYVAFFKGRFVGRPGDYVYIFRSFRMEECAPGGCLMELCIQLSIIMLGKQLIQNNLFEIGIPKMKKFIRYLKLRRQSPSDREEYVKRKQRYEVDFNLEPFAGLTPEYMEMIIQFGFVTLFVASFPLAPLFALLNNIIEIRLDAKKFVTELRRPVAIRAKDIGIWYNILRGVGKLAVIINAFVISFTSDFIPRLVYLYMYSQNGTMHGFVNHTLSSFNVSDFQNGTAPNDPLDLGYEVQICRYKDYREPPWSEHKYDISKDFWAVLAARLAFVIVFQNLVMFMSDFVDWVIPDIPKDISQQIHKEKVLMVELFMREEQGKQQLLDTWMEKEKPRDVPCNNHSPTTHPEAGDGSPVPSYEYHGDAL
TMEM16A inh = blocks the mouse calcium-activated chloride channel TMEM16A. Q8BHY3. AID 588511. actives 1.2% (n = 310,000). normalized B-score (activity score, 25-100; higher = stronger inhibition) at 10 µM. HEK293 TMEM16A/YFP iodide influx fluorescence, ionomycin;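 active = ratio plate-corrected score three or more library SD toward inhibition, starting fluorescence score within five deviations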;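 note: score derived from kinetic fluorescence span divided by baseline fluorescence per well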
m5-HT2A agonist = activates the mouse 5-HT2A serotonin receptor; CHO-K1 mHTR2A beta-arrestin complementation, luminescence; percent of 30 µM serotonin response; activation, % at 7.6 µM; actives 0.66% (n = 360,000); AID 624169;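 active = activation above a run cutoff, the mean activation of all tested compounds plus 3 SD, cut at about 14% in these data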;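 note: 0% = plate median of compound wells and 100% = 30 µM serotonin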
MIN6 prolif = induces beta-cell replication in MIN6 cells | AID 2380 | MIN6 cells proliferation, ATPlite luminescence, 48 h; cells starved in 0.2% serum; 100% = growth in 10% serum | proliferation, % at 10 µM | actives 0.29% (n = 330,000);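 active = compounds whose signal lies at least 3.5 SD above the mean of all wells on their plate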;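 note: 0% = DMSO-treated cells in low-serum medium and 100% = 10% serum control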
MC4R ag barr = agonists of human melanocortin 4 receptor (MC4R) beta-arrestin; P32245; U2OS MC4R beta-arrestin complementation, luminescence; percent of melanotan II response, DMSO zero; activation, % at 8.9 µM; actives 0.98% (n = 360,000); AID 540308;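 active = activation above a per-plate cutoff, the mean activation of sample wells on that plate plus 3 SD, cut at about 8% in these data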
MC4R antag cAMP = blocks human MC4R cAMP signaling. AID 540295. P32245. inhibition, % at 6.5 µM. MC4R-expressing cells, MTII-stimulated cAMP, LANCE TR-FRET. actives 0.48% (n = 360,000);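 active = inhibition above its plate's cutoff, the mean of tested wells on that plate plus 3 SD, cut at about 29% in these data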;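 note: 0% = Melanotan II alone and 100% = Melanotan II plus saturating MCL0020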
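material = U2OS cells stably expressing human melanocortin 4 receptor (MC4R) | also added = Melanotan II challenge | dosing = single nominal compound dose of 6.5 µM | detection = TR-FRET with Eu-cAMP and labeled anti-cAMP, 671 nm | replication = singlicate | timing = compound 30 min, challenge 1 h, detection 1 h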
An asterisk follows results filed as active; i = inactive; / = no result given. A selection: hits, their analogues and other compounds. The true share with any hit is near 3.4%.

SMILES	TMEM16A act	TMEM16A inh	m5-HT2A agonist	MIN6 prolif	MC4R ag barr	MC4R antag cAMP
COc1ccccc1C(O)(c1ccccc1)c1ccccc1OC	i	/	1	/	3	-1
CCOc1ccc(Cn2nnc(C(=O)Nc3cc(C)cc(C)c3)c2N)cc1	i	i	-5	1	9.4*	-9
N#C/C(=C\c1cccs1)Sc1nc2ccccc2s1	-20*	i	0	-3	-1	-1
CCOC(=O)N1CCN(C(=O)c2c[nH]c3ccc(S(=O)(=O)N(C)c4cccc(C)c4)cc3c2=O)CC1	-6.3*	i	-4	-3	-3	-2
CC1=C(C(=O)N(C)C)CC(CC(=O)NC2CCCC2)C(=O)N1CCC1=CCCCC1 (stereo unspecified)	/	/	-2	/	2	9
C#CCNC(=O)C[C@@H]1C[C@@]2(C(=O)OCC)CCCC=C2N(Cc2ccc(Cl)cc2Cl)C1=O	/	/	-3	/	/	/
CN(C)c1nc2c(c(=O)n(C)c(=O)n2C)n1Cc1ccccc1	i	i	0	3	-1	-3
O=C(Cn1c2ccccc2c2nc3n(c(=O)c21)CCS3)N1CCCC1	i	i	-3	-1	-3	5
CC(C)NC(=O)NC(=O)CSc1nnc(COc2ccccc2F)n1C(C)C1CC2CCC1C2 (stereo unspecified)	i	i	0	-6	9.5*	21
CCOC(=O)C1(CCCc2ccccc2)CCN(C(=O)Cc2nonc2C)CC1	-6.7*	i	-3	1	-4	-2
O=C(COC(=O)C1=Cc2ccccc2OC1)NCc1ccc(F)cc1	i	/	7	/	-1	13
CCOC(=O)c1c(NC(=O)/C=C/C(=O)O)sc(C)c1-c1ccc(C(C)(C)C)cc1	i	25*	6	-5	6	13
Cc1ccc(C)c(S(=O)(=O)N2CCN(C(=O)c3ccccn3)CC2)c1	i	/	1	-2	-3	2
CCC[C@@H](CN1CCC[C@H]1CN1C(N)=NC[C@@H]1Cc1ccccc1)N1C[C@@H]([C@H](C)CC)N(CCCC2CCCC2)C1=N	i	/	-17	-6	3	39*
CCOc1ccc(CNC(=O)CCCN2C(=O)C(c3ccccc3)Oc3cccnc32)cc1 (stereo unspecified)	i	i	-4	0	9.1*	3
Cn1ncc(Cl)c1C(=O)NC1C2CC3CC(C2)CC1C3 (stereo unspecified)	i	i	3	4	0	9
COC(=O)c1sccc1NC(=O)c1ccc(C)s1	i	i	-2	-2	-1	9
COc1ccc(OC)c(C(=O)Cn2nnc(-c3ccc(N4CCOCC4)cc3)n2)c1	i	i	5	1	9.3*	14
Cn1c(=O)c2c(ncn2CCOC(=O)C(C)(C)Oc2ccc(Cl)cc2)n(C)c1=O	/	/	4	/	1	-3
O=C(/C=C/c1cccc([N+](=O)[O-])c1)NCCSCc1cccc(Cl)c1	i	100*	-4	-3	5	1
O=C(O)c1ccc(CSc2nnc(-c3ccccc3Br)o2)cc1	i	i	16*	-2	-1	-2
COc1ccc2cc1Oc1ccc(cc1)CC1c3c(cc(OC)c4c3Oc3cc5c(cc3O4)CCNC5C2)CCN1C (stereo unspecified)	i	i	-3	-6	45*	6
O=C1/C(=N\S(=O)(=O)c2cccs2)C([n+]2ccccc2)=C([O-])c2ccccc21	-11*	i	-2	-7	-1	-16
CC1(c2nc3ccccc3[nH]2)CCCC2=Nc3ccccc3CN21 (stereo unspecified)	/	/	-1	/	/	/
COc1cccc(NC(=O)N2CCC(NC(=O)c3ccco3)CC2)c1	i	i	-1	0	0	2
SMILES	TMEM16A act	TMEM16A inh	m5-HT2A agonist	MIN6 prolif	MC4R ag barr	MC4R antag cAMP
COc1ccccc1Nc1nc(NCCO)nc(N2CCCC2)n1	i	i	3	1	-1	0
c1ccc(Cn2c(-c3ccccc3)nc3nc4ccccc4nc32)cc1	i	i	2	-2	9.3*	0
O=C(CSCc1ccc(Cl)cc1)NCCSCc1ccco1	i	i	0	0	0	-5
CCCCn1c(N)c(N(CC(C)C)C(=O)C2CCCN(C(=O)c3ccc(Cl)cc3)C2)c(=O)[nH]c1=O (stereo unspecified)	i	i	-5	-3	0	5
Brc1ccccc1OCCCCn1cnc2ccccc21	i	100*	-1	-6	0	-6
COc1ccc(S(=O)(=O)N(Cc2ccc(OC)c(OC)c2)Cc2ccco2)cc1	i	25*	-4	-3	1	9
COc1ccccc1C1NC(=O)NC(C)=C1C(=O)OC1CCCCC1 (stereo unspecified)	i	i	15*	-5	-1	2
O=C1C(=O)N(CCCn2ccnc2)C(c2ccc([N+](=O)[O-])cc2)/C1=C(\O)c1ccc2c(c1)OCCO2 (stereo unspecified)	i	/	-3	-1	-1	-2
CC(C)COC(=O)N1CCCCC1c1cc(C(=O)NCc2ccccc2)no1 (stereo unspecified)	/	/	-3	/	-2	8
Cc1cc2nc(C(C)(C)C)c(Cc3cccc(F)c3)n2c(C)c1Br	/	/	0	/	/	/
COc1ccc(C(=O)COC(=O)CCN=C2NS(=O)(=O)c3ccccc32)c(OC)c1	i	i	0	2	-2	0
COc1ccc2cc([C@H](C)C(=O)O)ccc2c1	i	i	41*	-4	1	3
CC1=C(C(=O)Nc2cc(C(=O)N3CCN(c4cccc(C)c4C)CC3)ccc2C)SCCO1	-7.1*	i	-3	-2	0	22
O=C(Nc1ccc(Cl)c(Cl)c1)Nc1ccccc1NS(=O)(=O)c1cccs1	i	100*	-3	-6	-2	6
COc1cccc(/C=C/C(=O)OCC(=O)NCC2CCCCC2)c1OC	i	/	4	-1	-1	1
Cn1cc[nH]c1=S	-13*	/	3	/	0	19
CN(C(=O)/C(N=Nc1cccc(C(F)(F)F)c1)=C(\O)C(F)(F)F)c1ccccc1	i	100*	-5	-6	-1	4
CCc1sc(N(C(=O)Cc2ccccc2)c2ccccc2)nc1-c1ccccc1	i	i	-1	0	-3	16
CN(C)CCCN(C(=O)c1ccc2c(c1)CCCC2)c1nc2ccc(Cl)cc2s1	i	i	-5	0	9.1*	4
